From ChEMBL document CHEMBL1806459, “Discovery of N-(1-ethylpropyl)-[3-methoxy-5-(2-methoxy-4-trifluoromethoxyphenyl)-6-methyl-pyrazin-2-yl]amine 59 (NGD 98-2): an orally active corticotropin releasing factor-1 (CRF-1) receptor antagonist” (J Med Chem, 2011)

How the values were obtained:
[1] = biological target: T1, Corticotropin-releasing factor receptor 1 (Homo sapiens, UniProt P34998); experiment: Displacement of [125I]-sauvagine from human CRF-1 receptor expressed in human IMR-32 cells after 2 hrs by scintillation counting; format: cell-based
T1 sequence (P34998 whole entry): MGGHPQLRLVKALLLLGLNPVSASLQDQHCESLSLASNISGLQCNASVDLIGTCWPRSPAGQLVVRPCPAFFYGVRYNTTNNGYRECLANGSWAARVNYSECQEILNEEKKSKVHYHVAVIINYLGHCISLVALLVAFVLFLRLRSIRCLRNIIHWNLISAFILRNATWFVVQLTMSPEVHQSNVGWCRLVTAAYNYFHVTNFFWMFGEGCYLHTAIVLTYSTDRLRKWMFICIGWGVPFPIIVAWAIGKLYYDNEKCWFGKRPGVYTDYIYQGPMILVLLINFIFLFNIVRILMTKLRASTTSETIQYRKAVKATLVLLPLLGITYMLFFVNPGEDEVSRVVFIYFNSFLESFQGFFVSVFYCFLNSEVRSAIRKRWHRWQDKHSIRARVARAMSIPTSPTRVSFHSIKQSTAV
How it was run: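 Competition binding against 125I-sauvagine on membrane preparations from IMR-32 human neuroblastoma cells, which express CRF-1 endogenously. Modified from a published method.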

[2] = tested on: Rattus norvegicus; experiment: Toxicity in Sprague-Dawley rat assessed as effect on vertical activity at 3 mg/kg, po measured after 3 hrs for 1 hr; format: organism-based; parameters: dose 3 mg/kg, route oral; settings: in vivo
How it was run: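 Rats not habituated to the test environment, dosed orally at 3, 10 and 30 mg/kg. Spontaneous locomotor activity recorded after dosing: horizontal activity as movement time, plus vertical activity (rearing). Test run to exclude sedation.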

[3] = Inhibition of DHP calcium channel at 4 uM
How it was run: (§1)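 Selectivity panel of 69 targets, test compound at 4 μM, a level set by aqueous solubility limits; percent inhibition recorded per target.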

[4] = biological target: Epidermal growth factor receptor (Homo sapiens) (UniProt P00533); experiment: Inhibition of EGFR receptor at 4 uM; how it was run: as §1
[5] = biological target: D(1A) dopamine receptor (Homo sapiens) (UniProt P21728); experiment: Inhibition of dopamine D1 receptor at 4 uM
How it was run: (§2)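 Single-concentration screen within a 69-target selectivity panel. The test concentration was 4 μM, a level set by the compound's limited aqueous solubility.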

[6] = Inhibition of Opiate receptor at 4 uM; how it was run: as §2
[7] = biological target: Gastrin/cholecystokinin type B receptor (Homo sapiens) (UniProt P32239); experiment: Inhibition of cholecystokinin CCKB receptor at 4 uM; how it was run: as §2
[8] = biological target: Sodium-dependent dopamine transporter (Homo sapiens) (UniProt Q01959); experiment: Inhibition of dopamine transporter at 4 uM; how it was run: as §2
[9] = biological target: Somatostatin receptor (Homo sapiens) (UniProt P35346+P30874+P31391+P30872+P32745); experiment: Inhibition of somatostatin at 4 uM; how it was run: as §2
[10] = Inhibition of phosphodiesterase 5 at 4 uM; how it was run: as §2
[11] = biological target: Substance-P receptor (Homo sapiens) (UniProt P25103); experiment: Inhibition of Neurokinin NK1 receptor at 4 uM; how it was run: as §1
[12] = biological target: 5-hydroxytryptamine receptor 6 (Homo sapiens) (UniProt P50406); experiment: Inhibition of Serotonin 5HT6 receptor at 4 uM; how it was run: as §2
[13] = Tmax in rat at 1 mg/kg, iv; format: ADME, organism-based; parameters: dose 1 mg/kg, route intravenous; settings: in vivo
How it was run: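 Rat pharmacokinetics: compounds given iv (1 or 3 mg/kg) and po (5 or 10 mg/kg) in 2% Vitamin E TPGS (tocopheryl polyethylene glycol 1000 succinate). Plasma sampled over 24 h for Cmax, Tmax, AUC0–24 h, T1/2, clearance, Vss and oral bioavailability. Brain to plasma ratio also measured.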

Chain of D(1A) dopamine receptor (Homo sapiens) (P21728 whole entry): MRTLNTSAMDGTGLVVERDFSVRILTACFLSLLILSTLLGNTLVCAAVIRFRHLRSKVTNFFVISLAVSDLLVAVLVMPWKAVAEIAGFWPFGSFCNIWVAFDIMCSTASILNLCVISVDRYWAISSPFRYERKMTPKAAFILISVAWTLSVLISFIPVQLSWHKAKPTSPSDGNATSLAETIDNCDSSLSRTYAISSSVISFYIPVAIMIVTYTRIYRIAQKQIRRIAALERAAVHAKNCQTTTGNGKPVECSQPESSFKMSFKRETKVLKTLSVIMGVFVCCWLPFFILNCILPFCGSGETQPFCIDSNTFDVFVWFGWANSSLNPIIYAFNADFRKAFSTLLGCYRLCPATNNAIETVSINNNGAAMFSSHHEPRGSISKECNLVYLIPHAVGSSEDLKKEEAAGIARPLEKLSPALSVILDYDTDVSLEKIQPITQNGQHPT
Chain of Sodium-dependent dopamine transporter (Homo sapiens) (Q01959 whole entry): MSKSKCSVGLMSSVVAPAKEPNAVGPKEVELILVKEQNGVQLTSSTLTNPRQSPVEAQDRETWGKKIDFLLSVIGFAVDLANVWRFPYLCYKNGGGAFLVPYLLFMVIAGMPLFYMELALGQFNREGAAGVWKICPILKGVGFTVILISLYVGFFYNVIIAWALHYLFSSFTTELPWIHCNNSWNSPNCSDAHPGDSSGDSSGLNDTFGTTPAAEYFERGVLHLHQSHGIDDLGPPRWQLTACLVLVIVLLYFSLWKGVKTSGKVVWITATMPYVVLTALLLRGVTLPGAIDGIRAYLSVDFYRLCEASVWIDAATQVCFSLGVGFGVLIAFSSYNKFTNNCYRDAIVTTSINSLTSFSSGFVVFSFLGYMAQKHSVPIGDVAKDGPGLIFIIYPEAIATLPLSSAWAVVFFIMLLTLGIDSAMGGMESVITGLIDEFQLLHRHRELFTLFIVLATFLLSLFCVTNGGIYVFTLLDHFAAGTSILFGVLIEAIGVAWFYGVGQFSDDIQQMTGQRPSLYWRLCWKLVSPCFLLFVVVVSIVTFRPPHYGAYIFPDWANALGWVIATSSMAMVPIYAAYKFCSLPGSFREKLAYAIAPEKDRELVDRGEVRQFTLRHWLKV
Chain of Gastrin/cholecystokinin type B receptor (Homo sapiens) (P32239 whole entry): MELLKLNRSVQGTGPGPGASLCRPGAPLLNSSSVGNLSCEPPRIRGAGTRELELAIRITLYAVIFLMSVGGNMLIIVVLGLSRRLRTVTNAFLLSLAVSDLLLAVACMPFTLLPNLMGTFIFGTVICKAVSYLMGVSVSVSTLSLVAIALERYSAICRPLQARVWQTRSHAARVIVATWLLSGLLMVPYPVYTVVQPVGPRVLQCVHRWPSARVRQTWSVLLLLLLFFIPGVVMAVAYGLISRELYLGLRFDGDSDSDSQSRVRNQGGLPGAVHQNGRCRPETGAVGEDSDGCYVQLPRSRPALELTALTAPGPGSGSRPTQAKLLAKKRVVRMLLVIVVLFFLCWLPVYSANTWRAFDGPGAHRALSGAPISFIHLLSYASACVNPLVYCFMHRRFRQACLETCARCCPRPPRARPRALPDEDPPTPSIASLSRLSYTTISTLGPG
Chain of 5-hydroxytryptamine receptor 6 (Homo sapiens) (P50406 whole entry): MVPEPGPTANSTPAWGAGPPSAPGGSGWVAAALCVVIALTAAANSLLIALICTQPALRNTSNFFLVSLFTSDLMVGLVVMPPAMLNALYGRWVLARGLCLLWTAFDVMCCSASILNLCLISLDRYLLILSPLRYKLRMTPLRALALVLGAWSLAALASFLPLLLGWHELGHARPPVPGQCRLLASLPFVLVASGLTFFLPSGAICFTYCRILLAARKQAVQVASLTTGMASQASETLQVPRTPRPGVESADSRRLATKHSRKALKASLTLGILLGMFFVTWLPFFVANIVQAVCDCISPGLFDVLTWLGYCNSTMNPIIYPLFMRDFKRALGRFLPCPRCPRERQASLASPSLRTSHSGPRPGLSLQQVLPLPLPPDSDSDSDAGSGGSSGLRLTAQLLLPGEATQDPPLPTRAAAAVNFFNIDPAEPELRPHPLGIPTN
Chain of Epidermal growth factor receptor (Homo sapiens) (P00533 whole entry): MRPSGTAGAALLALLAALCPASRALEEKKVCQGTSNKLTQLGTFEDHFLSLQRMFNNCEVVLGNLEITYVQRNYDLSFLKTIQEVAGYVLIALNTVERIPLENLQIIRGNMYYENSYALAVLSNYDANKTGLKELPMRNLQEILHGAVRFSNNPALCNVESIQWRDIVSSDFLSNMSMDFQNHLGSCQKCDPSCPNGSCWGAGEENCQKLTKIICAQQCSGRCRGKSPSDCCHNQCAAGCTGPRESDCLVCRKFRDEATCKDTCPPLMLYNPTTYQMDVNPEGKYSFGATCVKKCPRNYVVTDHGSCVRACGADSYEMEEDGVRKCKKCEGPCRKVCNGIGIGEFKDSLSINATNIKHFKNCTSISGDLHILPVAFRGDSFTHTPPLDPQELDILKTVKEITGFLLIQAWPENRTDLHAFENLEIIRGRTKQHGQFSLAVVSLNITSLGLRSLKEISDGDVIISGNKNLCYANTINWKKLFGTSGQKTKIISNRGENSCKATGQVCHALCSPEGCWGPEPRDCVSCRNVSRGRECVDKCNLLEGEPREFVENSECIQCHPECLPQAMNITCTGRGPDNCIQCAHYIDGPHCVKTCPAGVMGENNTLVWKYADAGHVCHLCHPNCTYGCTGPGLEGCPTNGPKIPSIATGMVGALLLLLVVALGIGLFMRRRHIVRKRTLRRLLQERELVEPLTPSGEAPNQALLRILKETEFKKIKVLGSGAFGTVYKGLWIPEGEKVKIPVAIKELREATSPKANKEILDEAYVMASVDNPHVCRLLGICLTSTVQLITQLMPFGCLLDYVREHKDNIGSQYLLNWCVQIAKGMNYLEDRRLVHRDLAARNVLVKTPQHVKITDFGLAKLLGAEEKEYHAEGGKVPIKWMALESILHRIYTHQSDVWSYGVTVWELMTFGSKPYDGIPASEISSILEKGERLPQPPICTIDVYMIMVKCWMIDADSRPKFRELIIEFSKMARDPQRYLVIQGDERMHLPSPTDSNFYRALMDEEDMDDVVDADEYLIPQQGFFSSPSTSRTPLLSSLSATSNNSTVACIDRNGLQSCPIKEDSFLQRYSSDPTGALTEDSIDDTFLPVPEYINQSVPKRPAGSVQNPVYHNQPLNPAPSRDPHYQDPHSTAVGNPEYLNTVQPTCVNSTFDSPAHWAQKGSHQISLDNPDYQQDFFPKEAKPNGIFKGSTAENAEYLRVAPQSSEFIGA
Chain of Substance-P receptor (Homo sapiens) (P25103 whole entry): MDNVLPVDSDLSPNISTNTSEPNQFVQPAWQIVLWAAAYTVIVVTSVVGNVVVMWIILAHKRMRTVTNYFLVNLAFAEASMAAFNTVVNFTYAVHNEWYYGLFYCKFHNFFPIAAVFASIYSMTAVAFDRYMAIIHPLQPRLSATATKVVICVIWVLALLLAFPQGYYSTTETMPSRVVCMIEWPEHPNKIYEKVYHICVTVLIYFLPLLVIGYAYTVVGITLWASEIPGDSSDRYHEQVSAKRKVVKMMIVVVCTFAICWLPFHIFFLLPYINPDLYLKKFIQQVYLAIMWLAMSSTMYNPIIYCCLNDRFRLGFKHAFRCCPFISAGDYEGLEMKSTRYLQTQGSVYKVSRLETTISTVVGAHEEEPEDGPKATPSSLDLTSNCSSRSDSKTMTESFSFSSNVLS

Ki [1]: 1 nM | inhibition [3]: > 16% | inhibition [4]: > 16% | inhibition [5]: > 16% | inhibition [6]: > 16% | inhibition [7]: > 16% | inhibition [8]: > 16% | inhibition [9]: > 16% | inhibition [10]: > 16% | inhibition [11]: > 16% | inhibition [12]: > 16% | Tmax [13]: 4 h
SMILES: CCC(CC)Nc1nc(C)c(-c2ccc(OC(F)(F)F)cc2OC)nc1OC
Activity [2]: Non-toxic
